The nature of data set [1]: Apparent permeability across human Caco-2 cells. The format is ADME, cell-based. The gist of the method: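 Caco-2 monolayers (passage 94-100) on 0.4 µm polycarbonate inserts, seeded 4.4 × 10^5 cells per cm2, differentiated 24 ± 1 days. Transport in HBSS with 0.5% DMSO, apical pH 6.0 (10 mM MES), basolateral pH 7.4 (25 mM HEPES); P-gp runs at pH 7.4. Both directions sampled over time. Papp = dQ/dt × 1/(A × c0); n = 3-4.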
A general note: Caco-2 cells form a polarised layer with tight junctions and transporters.

A short description of data set [2]: Apparent permeability from apical to basolateral side of human Caco-2 cells in presence of 5 mM GlySar. The class given is ADME, cell-based. The conditions noted are these: Caco-2, with GlySar 5 mM.
Data set [3] can be described thus: Apparent permeability from apical to basolateral side of human Caco-2 cells. The class given is ADME, cell-based. The gist of the method: (§1)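 Caco-2 monolayers (passage 94-100) on polycarbonate inserts, differentiated 24 ± 1 days. Transport in HBSS with pH gradient: apical pH 6.0 (10 mM MES), basolateral pH 7.4 (25 mM HEPES), 0.5% DMSO final. Samples taken at intervals, replaced with HBSS + 0.5% DMSO. Papp = dQ/dt × 1/(A × c0), from steady-state flux; n = 3-4.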

The nature of data set [4]: Apparent permeability from basolateral to apical side of human Caco-2 cells. The format is ADME, cell-based. The gist of the method:
as §1

Data set [5] concerns the target T1, Solute carrier family 15 member 1 (Homo sapiens) (UniProt P46059).
T1 sequence (whole entry): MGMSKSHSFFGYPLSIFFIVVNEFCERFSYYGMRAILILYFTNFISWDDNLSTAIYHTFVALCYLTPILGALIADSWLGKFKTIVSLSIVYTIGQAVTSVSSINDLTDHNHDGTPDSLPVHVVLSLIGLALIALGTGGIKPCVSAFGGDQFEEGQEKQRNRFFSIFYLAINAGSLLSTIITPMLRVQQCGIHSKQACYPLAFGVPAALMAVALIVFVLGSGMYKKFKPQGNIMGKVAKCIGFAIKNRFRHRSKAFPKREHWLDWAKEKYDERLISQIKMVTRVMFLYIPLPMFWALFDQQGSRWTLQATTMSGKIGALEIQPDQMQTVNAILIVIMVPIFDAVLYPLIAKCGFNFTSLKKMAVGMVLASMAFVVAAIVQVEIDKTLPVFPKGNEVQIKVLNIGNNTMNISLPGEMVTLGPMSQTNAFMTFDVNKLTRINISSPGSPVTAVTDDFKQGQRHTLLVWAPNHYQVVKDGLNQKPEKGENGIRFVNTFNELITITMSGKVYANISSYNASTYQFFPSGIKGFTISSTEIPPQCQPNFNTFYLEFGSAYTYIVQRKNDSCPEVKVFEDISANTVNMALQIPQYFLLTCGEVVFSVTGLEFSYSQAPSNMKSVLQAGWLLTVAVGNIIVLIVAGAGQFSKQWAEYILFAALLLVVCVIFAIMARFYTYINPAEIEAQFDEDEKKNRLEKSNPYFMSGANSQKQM
Put plainly: Inhibition of [3H]GlySar uptake at human PepT1 in Caco-2 cells. The format is cell-based. In short, it runs like this:
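Uptake into differentiated Caco-2 monolayers under apical pH 6.0/basolateral pH 7.4 HBSS. 5 min incubation with 1 µCi/mL [3H]GlySar (250 nM), with or without 4 mM test compound in the apical donor chamber. Stopped by removing solution and three ice-cold HBSS washes. Monolayer radioactivity counted relative to control; SD, n = 3, significance at p < 0.05.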

The nature of data set [6]: Apparent permeability from apical to basolateral side of human Caco-2 cells at pH 7.4 after 180 mins. The class given is ADME, cell-based. The conditions noted are these: Caco-2, pH 7.4. The gist of the method: (§2)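 Caco-2 monolayers (passage 94-100, differentiated 24 ± 1 days on inserts). Transport in HBSS at pH 7.4 on both sides, 0.5% DMSO final, over 180 min. Run with and without P-gp inhibitor GF120918 at 2 µM. Samples taken at intervals. Papp from steady-state flux divided by filter area and initial donor concentration.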

A short description of data set [7]: Apparent permeability from basolateral to apical side of human Caco-2 cells at pH 7.4 after 180 mins. The class given is ADME, cell-based. The conditions noted are these: Caco-2, pH 7.4. In short, it runs like this: as §2

This note sets out measurements from ChEMBL document CHEMBL1148825, “Beta- and gamma-di- and tripeptides as potential substrates for the oligopeptide transporter hPepT1” (J Med Chem, 2007).

Calls of active or inactive are those of the source. The calls are words filed in the database; no cut-off is given here. Square brackets hold non-standard residues; d marks the D form. Peptide text beside a SMILES is read from it. Sar = CNCC(=O)O

Broadly, the Papp is the rate of passage across a membrane or cell layer, normalised by area and donor concentration. As to `CN(CC(=O)O)C(=O)CN` [GLYCYLSARCOSINE] (H-Gly-[Sar]-OH), the Papp in data set [1] stood at 11 ×10⁻⁶ cm/s.

The Papp A→B is the apparent permeability from the apical to the basolateral side of a cell layer. Usually Papp B→A stands for the apparent permeability from the basolateral to the apical side of a cell layer. For `CC(C)[C@H](N)CC(=S)N[C@@H](C)CC(=O)O`, the Papp A→B in data set [2] came out at 0.393 ×10⁻⁶ cm/s; in data set [3] it was 0.754 ×10⁻⁶ cm/s. Also, the Papp B→A in data set [4] worked out at 0.124 ×10⁻⁶ cm/s. Also, in data set [5], the result was Active.

`C[C@@H](CC(=O)O)NC(=O)C[C@H](C)NC(=O)C[C@@H](N)CO`: the figures for the Papp A→B in data set [2] and in data set [3] were 0.043 ×10⁻⁶ cm/s and 0.044 ×10⁻⁶ cm/s, respectively. Also, the result in data set [5] was inactive.

Turning to `CC(C)C[C@@H](CNC(=O)[C@@H](C)CNC(=O)[C@H](CN)C(C)C)C(=O)O`, the Papp A→B in data set [2] was determined as 0.023 ×10⁻⁶ cm/s; in data set [3], 0.024 ×10⁻⁶ cm/s. Further, in data set [4], the Papp B→A was determined as 0.071 ×10⁻⁶ cm/s. Moreover, the result in data set [5] was Active.

Take `NCCCC[C@@H](CC(=O)N[C@H](CC(=O)O)Cc1ccccc1)NC(=O)C[C@@H](N)CO`: the Papp A→B in data set [2] is 0.031 ×10⁻⁶ cm/s; in data set [3] it was 0.037 ×10⁻⁶ cm/s. Moreover, the Papp B→A in data set [4] turned out to be 0.071 ×10⁻⁶ cm/s. In addition, the result in data set [5] was Active.

Take `C[C@H](N)CC(=O)N[C@@H](CCCCN)CC(=O)O`: in data set [3], the Papp A→B was determined as 0.037 ×10⁻⁶ cm/s. The Papp B→A in data set [4] was 0.078 ×10⁻⁶ cm/s. The result in data set [5] was Active. In addition, the apparent permeability from apical to basolateral (Papp A→B) at 3 h in data set [6] stood at 0.044 ×10⁻⁶ cm/s. Also, the Papp B→A at 3 h in data set [7] was found to be 0.051 ×10⁻⁶ cm/s.

Turning to `C[C@H](N)CC(=O)N[C@@H](CCCCN)CC(=O)N[C@H](CC(=O)O)Cc1ccccc1`, the Papp A→B in data set [2] turned out to be 0.039 ×10⁻⁶ cm/s; in data set [3], 0.049 ×10⁻⁶ cm/s. The Papp B→A in data set [4] amounted to 0.061 ×10⁻⁶ cm/s. Besides, the outcome in data set [5] was Active.

Regarding `CCC[C@@H](C[C@H](C)NC(=O)[C@H](C)C[C@@H](NC(=O)[C@@H](Cc1ccccc1)C[C@@H](C)N)C(C)C)C(=O)O`, the values for the Papp A→B in data set [2] and in data set [3] were 0.028 ×10⁻⁶ cm/s and 0.033 ×10⁻⁶ cm/s, respectively. In data set [4], the Papp B→A is 0.097 ×10⁻⁶ cm/s. The outcome in data set [5] was Active. Besides, the apical-to-basolateral permeability (Papp A→B) at 3 h in data set [6] worked out at 0.021 ×10⁻⁶ cm/s. In data set [7], the Papp B→A at 3 h was determined as 0.115 ×10⁻⁶ cm/s.

Turning to `CC(C)C[C@@H](CC(=O)O)NC(=O)C[C@H](C)N`, the Papp A→B in data set [2] came to 0.291 ×10⁻⁶ cm/s; in data set [3] it was 0.613 ×10⁻⁶ cm/s. Also, the Papp B→A in data set [4] was 0.129 ×10⁻⁶ cm/s. For the same compound, the result in data set [5] was Active.

Regarding `NCCCC[C@H](N)CC(=O)N[C@H](CC(=O)O)Cc1ccccc1`, the Papp A→B came to 0.045 ×10⁻⁶ cm/s in data set [2] and 0.072 ×10⁻⁶ cm/s in data set [3]. In addition, the Papp B→A in data set [4] worked out at 0.075 ×10⁻⁶ cm/s. For the same compound, the outcome in data set [5] was Active.

On to `CC(C)C[C@H](CCNC(=O)[C@H](C)CCNC(=O)[C@@H](CCN)C(C)C)C(=O)O`, for which the figures for the Papp A→B in data set [2] and in data set [3] were 0.026 ×10⁻⁶ cm/s and 0.034 ×10⁻⁶ cm/s, respectively. Also, in data set [4], the Papp B→A amounted to 0.094 ×10⁻⁶ cm/s. Moreover, in data set [5], the result was inactive.

For the compound `CC(C)C[C@@H](CC(=O)O)NC(=O)[C@@H](C)CN`, the Papp A→B in data set [2] was found to be 0.055 ×10⁻⁶ cm/s; in data set [3], 0.095 ×10⁻⁶ cm/s. In addition, the Papp B→A in data set [4] is 0.084 ×10⁻⁶ cm/s. Also, the result in data set [5] was Active.
